Assay results from publication PMC5490379 (Molecular pharmaceutics, 2017).

What was measured:
σ1 receptor [1] = target: σ1 receptor (Cavia porcellus, UniProt Q60492); assay: In vitro σ1 binding assay; parameters: species or system guinea pig; conditions: for Ki σ1: guinea pig brain membrane homogenates; for fold reduction in σ1 affinity: compared with 3a
In short: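 Guinea pig brain membrane homogenate (300–500 µg protein) incubated with 3 nM [3H]-(+)-pentazocine (51.7 Ci/mmol) and test compound (10-4 to 10-12 M) in 50 mM Tris-HCl pH 8.0, 25 °C, 120 min. Stopped with ice-cold 10 mM Tris-HCl pH 8.0, filtered on PEI-soaked glass fibre filters, washed twice. […] IC50 by iterative curve fitting; Ki by Cheng-Prusoff. Protein by Lowry.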

σ2 receptor = target: T1, σ2 receptor (Rattus norvegicus, UniProt Q5U3Y7); assay: In vitro σ2 binding assay; conditions: for Ki σ2: rat liver membrane homogenates, 3 nM [^3H]DTG, 1 μM dextrallorphan; for fold reduction in σ2 affinity: compared with 3a
T1 sequence (Q5U3Y7 1-176): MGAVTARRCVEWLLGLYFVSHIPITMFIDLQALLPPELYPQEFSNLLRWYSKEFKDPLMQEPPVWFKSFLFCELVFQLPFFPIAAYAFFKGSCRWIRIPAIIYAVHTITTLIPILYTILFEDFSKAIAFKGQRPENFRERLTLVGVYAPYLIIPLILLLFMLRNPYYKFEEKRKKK
In short: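 Rat liver membrane homogenate (150–200 µg protein) incubated with 3 nM [3H]DTG (39.4 Ci/mmol) plus 1 µM dextrallorphan to mask σ1 sites, with test compound from 10-4 to 10-12 M. Conditions as for σ1: 50 mM Tris-HCl pH 8.0, 25 °C, 120 min, then filtration. […] IC50 by curve fitting, converted to Ki by Cheng-Prusoff.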

σ1 receptor [2] = conditions: ref [10]; cited from earlier work
PC-3 prostate tumors = conditions: mice bearing PC-3 prostate tumors; ref [30]; cited from earlier work
[3] = Mouse liver microsomal assay; type: in vitro ADME; conditions: liver microsomes
In short: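 Mouse liver microsomes (20 mg/mL stock) diluted in 0.1 M phosphate buffer containing 3.3 mM MgCl2. Test compound added from a 100 µM stock, with verapamil as positive control. Intact test compound quantified over time by LC-MS/MS, and metabolic degradation half-life derived from its disappearance.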

σ1 receptor (Cavia porcellus, UniProt Q60492), sequence (Q60492 whole entry): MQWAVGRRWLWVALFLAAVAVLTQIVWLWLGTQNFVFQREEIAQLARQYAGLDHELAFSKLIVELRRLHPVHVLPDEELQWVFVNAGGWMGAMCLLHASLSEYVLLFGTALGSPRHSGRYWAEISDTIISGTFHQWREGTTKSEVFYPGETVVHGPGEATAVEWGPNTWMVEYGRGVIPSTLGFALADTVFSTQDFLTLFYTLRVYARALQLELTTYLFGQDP

O=C(NCCN1CCCCC1)c1cc(Br)ccc1O [Compound 2, 5-Bromo-2-hydroxy-N-{2-(piperidin-1-yl)ethyl}benzamide]
Ki σ1 (σ1 receptor [1]; 3 nM [^3H]-(+)-pentazocine): devoid of σ receptor binding affinity
Ki σ2 (σ2 receptor): devoid of σ receptor binding affinity

O=C(NCCN1CCCCC1)c1ccc(I)cc1 [Compound 4-IPAB]
σ1 affinity (σ1 receptor [2]): nanomolar

[11CH3]Oc1cccc2c1CCCC2CCCN1CCN(C2CCCCC2)CC1 (stereo not shown) [[^11C]PB28]
tumor uptake (PC-3 prostate tumors): poor tumor uptake

COc1ccc(C(=O)NCCN2CCCCC2)cc1I [PIMBA]
σ1 affinity (σ1 receptor [2]): nanomolar

O=C(NCCN1CCCCC1)c1ccc(O)c(Br)c1 [Compound 6, 3-Bromo-4-hydroxy-N-{2-(piperidin-1-yl)ethyl}benzamide]
Ki σ1 (σ1 receptor [1]; 3 nM [^3H]-(+)-pentazocine): devoid of σ receptor binding affinity
Ki σ2 (σ2 receptor): devoid of σ receptor binding affinity

O=C(NCCN1CCCCC1)c1cc(Br)ccc1OCCF [Compound 3a, 5-Bromo-2-(2-fluoroethoxy)-N-{2-(piperidin-1-yl)ethyl}benzamide]
Ki (σ1 receptor [1]; Ki σ1, guinea pig brain membrane homogenates, 3 nM [^3H]-(+)-pentazocine): 6.3 nM
half-life at 1 μM [3]: 5.94 min

O=C(NCCN1CCCCC1)c1ccc(OCCF)c(Br)c1 [Compound 7a, 3-Bromo-4-(2-fluoroethoxy)-N-{2-(piperidin-1-yl)-ethyl}benzamide]
fold reduction in σ1 affinity (σ1 receptor [1]): 6 fold
fold reduction in σ2 affinity (σ2 receptor): 4 fold

O=C(NCCN1CCCCC1)c1cc(Br)ccc1OCCCF [Compound 3b, 5-Bromo-2-(3-fluoropropoxy)-N-{2-(piperidin-1-yl)ethyl}benzamide]
fold reduction in σ1 affinity (σ1 receptor [1]): 9 fold
fold reduction in σ2 affinity (σ2 receptor): 9 fold
